Experiments:
[1] = Metabolic stability in rat liver microsomes assessed as compound remaining at 5 uM after 30 mins; assay type: ADME, Microsome; settings: read-out: Stability
Mus musculus = test: Antidiuretic activity in mouse assessed as reduction in urine osmolality at 400 ug, ip administered 1 hr followed by dDAVP administration (reference value: >3 Osm/kg); assay type: functional
Homo sapiens = organism: Homo sapiens; test: Inhibition of UT-B-mediated urea transport in human erythrocytes incubated for 10 mins prior to urea addition by Stopped-flow light scattering assay; assay type: cell-based
Outline: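 Human venous blood in heparin, kept at 4 °C and used within 48 h, diluted in PBS to ~0.5% hematocrit. Inhibitor for 10 min, then mixed 1:1 in stopped-flow to impose a 100 mM inward urea gradient. Cell swelling followed as 90° scattered light at 530 nm. Urea permeability and % inhibition computed.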

[2] = Half life in rat liver microsomes at 5 uM; assay type: ADME, Microsome
Kidney = test: Drug uptake in mouse kidney at 400 ug, ip administered as bolus dose; assay type: ADME, organism-based; settings: in vivo, read-out: Drug uptake
[3] = Drug excretion in mouse urine at 400 ug, ip administered as bolus dose; assay type: ADME, organism-based; settings: in vivo
Blood = test: Drug uptake in mouse blood at 200 ug, ip at 6 hrs; assay type: ADME, organism-based; settings: in vivo
Outline: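 Mice (8–10 weeks, 25–35 g) received 200 μg of each of two inhibitors together by ip injection in DMSO/Tween-80/PEG400 formulation. Blood taken at 6 h, diluted with equal volume of water, extracted with ethyl acetate, LC/MS against standards. SE, 3 mice.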

Row | Compound | remaining at 0.5 h, 5 µM [1] [%] | also measured
1 | CC(F)(F)c1ccc(S(=O)(=O)c2nnn3c2nc(NCc2cccs2)c2sccc23)cc1 | 96 | Activity (Mus musculus): 0.5 Osm/kg; inhibition (Homo sapiens): Dose-dependent effect; half-life at 5 µM [2]: 2 h; concentration (Kidney): > 1000 nM; Drug excretion [3]: > 1 µM; Drug uptake (Blood): Active
2 | O=S(=O)(c1cccs1)c1nnn2c1nc(NCc1cccs1)c1sccc12 | < 5 | 
3 | CC(C)c1ccc(S(=O)(=O)c2nnn3c2nc(NCc2cccs2)c2sccc23)cc1 | < 5 | 
4 | COc1ccc(S(=O)(=O)c2nnn3c2nc(NCc2cccs2)c2sccc23)cc1 | 6 | 
5 | CCc1ccc(S(=O)(=O)c2nnn3c2nc(NCc2cccs2)c2sccc23)cc1 | < 5 | half-life at 5 µM [2]: 0.0467 h; Drug uptake (Blood): Active
6 | O=S(=O)(c1ccc(F)cc1)c1nnn2c1nc(NCc1cccs1)c1sccc12 | 27 | 
7 | O=S(=O)(c1ccc(C(F)(F)F)cc1)c1nnn2c1nc(NCc1cccs1)c1sccc12 | 99 | 

Further lines, with some results ahead:

Row | remaining at 0.5 h, 5 µM [1] [%] | Compound | also measured
8 | 60 | O=S(=O)(c1ccc(Br)cc1)c1nnn2c1nc(NCc1cccs1)c1sccc12 | 
9 | 45 | CC(C)c1ccc(S(=O)(=O)c2nnn3c2nc(NCc2cccc4ccccc24)c2sccc23)cc1 | 
10 | > 99 | CC(C)c1ccc(S(=O)(=O)c2nnn3c2nc(NCc2ccco2)c2sccc23)cc1 | 
11 | 95 | O=S(=O)(c1ccc(OC(F)(F)F)cc1)c1nnn2c1nc(NCc1cccs1)c1sccc12 | 
12 | 7 | COc1ccc(CNc2nc3c(S(=O)(=O)c4ccc(C(C)C)cc4)nnn3c3ccsc23)cc1 | 

— ChEMBL document CHEMBL2163305, “Nanomolar potency and metabolically stable inhibitors of kidney urea transporter UT-B” (J Med Chem, 2012)
